Shown are actives, neighbours in structure and some others; about 3.5% of the full set was active somewhere.
rCAG binder: molecules binding r(CAG) RNA repeats; r(CAG) RNA repeat, TO-PRO-1 dye displacement fluorescence; inhibition, % at 3 µM; AID 651821; 1.3% of 370,000 active;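 active = inhibition above the plate cutoff, the mean of all test compounds on that plate plus 3 SD, cut at about 35% in these data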;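 also: 0% = DMSO alone and 100% = 100 µM mitoxantrone as full dye displacement; higher means more dye released from RNA so lower well fluorescence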
SIAE inh: inhibitors of human sialic acid acetylesterase SIAE | AID 1053197 | inhibition, % at 9.66 µM | Q9HAT2 | 0.69% of 370,000 active | SIAE FP-Rh probe binding, fluorescence polarization;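 active = inhibition above a cutoff: mean of compounds within the control limits plus 3 SD of those, cut at about 17% in these data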;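 also: 0% = plate median of compound wells and 100% = probe without SIAE protein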
Target sequence (Q9HAT2 whole entry, looked up): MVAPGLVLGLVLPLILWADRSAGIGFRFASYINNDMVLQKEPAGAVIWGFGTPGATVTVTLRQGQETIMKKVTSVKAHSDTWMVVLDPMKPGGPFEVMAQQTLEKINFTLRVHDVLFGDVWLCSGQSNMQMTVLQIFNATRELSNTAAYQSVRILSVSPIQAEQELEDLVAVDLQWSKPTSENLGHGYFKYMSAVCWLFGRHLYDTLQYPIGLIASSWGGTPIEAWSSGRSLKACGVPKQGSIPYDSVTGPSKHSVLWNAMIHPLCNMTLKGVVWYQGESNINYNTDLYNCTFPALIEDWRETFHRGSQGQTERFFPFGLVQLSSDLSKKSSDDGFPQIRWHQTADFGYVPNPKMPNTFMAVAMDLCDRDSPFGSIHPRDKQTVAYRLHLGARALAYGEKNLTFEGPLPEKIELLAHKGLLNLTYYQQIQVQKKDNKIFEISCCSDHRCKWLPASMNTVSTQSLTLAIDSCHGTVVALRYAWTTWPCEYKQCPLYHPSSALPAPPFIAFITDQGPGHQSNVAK
TCR CD3 inh: human TCR-CD3 binding inhibition. TAMRA-labeled TCR probe fluorescence, biochemical. AID 651800. 0.37% of 360,000 active. inhibition, % at 9.4 µM; in the data active = inhibition above about 19%;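 also: recombinant mutant TCR 2C K166C tagged with TAMRA read by polarization; 0% = receptor in buffer alone and 100% = receptor with positive control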
HTRA1 inhibitor: blocks human HTRA1 serine peptidase. Q92743. recombinant HTRA1, FP-rhodamine activity-based probe, fluorescence polarization. inhibition, % at 5.96 µM. 0.5% of 340,000 active; in the data active = inhibition above about 36%;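 also: 0% = enzyme with DMSO and 100% = wells lacking enzyme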
mABHD4 FP: inhibits mouse alpha/beta hydrolase domain 4 | Q8VD66 | purified mABHD4, FP-Rh probe fluorescence polarization | inhibition, % at 8.92 µM | 0.54% of 370,000 active | AID 720543;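 active = inhibition exceeding the mean over every tested compound plus 3 SD, cut at about 30% in these data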;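 also: 0% = plate median of compound wells and 100% = S159A mutant with DMSO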
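Assay system: Wild-type mouse ABHD4 protein | Medium: HEPES pH 7.0 buffer, 150 mM NaCl, 0.01% Pluronic F-127 | Incubation: Enzyme–compound pre-incubation 45 min, then probe 60 min, both 25 °C | Technique: Fluorescence polarization with parallel and perpendicular emission, 525/598 nm | Evaluation: % inhibition of FP-Rh probe binding versus controls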
PRMT1 inh: inhibitors of human PRMT1; recombinant PRMT1, activity-based probe fluorescence polarization; AID 652257; inhibition, % at 2.79 µM; 1.3% of 370,000 active;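 active = inhibition above about 21% made by adding two undisclosed values, limit read from the data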
SIAE confirm: confirmation of human SIAE inhibitors; shares compounds with SIAE inh; SIAE FP-Rh activity-based probe, fluorescence polarization; inhibition, % at 9.66 µM; 13% of 2,300 active;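 active = mean inhibition of the replicates above the hit cutoff set in the primary screen, cut at about 17% in these data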;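 also: 0% = SIAE with DMSO and probe and 100% = probe without SIAE; inhibitors lower polarization as more probe stays unbound to SIAE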
* = called active by the depositor; . = no result shown.

SMILES | rCAG binder | SIAE inh | TCR CD3 inh | HTRA1 inhibitor | mABHD4 FP | PRMT1 inh | SIAE confirm
CC(=Cc1ccccc1)C=C1SC(=S)N(CCCC(=O)Nc2ccc(C(=O)O)cc2)C1=O | 25 | -11 | -4 | . | -44 | 5 | .
COc1ccc(Nc2cc(C)nc3ccc(OC)cc23)cc1 | 9 | 19* | 4 | -3 | 3 | -1 | 5
CCCC(C(=O)NC1CCCC1)N(Cc1ccc2c(c1)OCO2)C(=O)c1snc(C(N)=O)c1N (stereo not drawn) | -5 | 24* | 3 | -1 | 1 | -3 | 3
Cc1[nH]c2ccccc2c1/C=N/NC(=S)NCc1ccccc1 | 30 | 22* | -3 | 24 | 19 | 1 | 19*
O=C1Nc2ccccc2C1=Nc1ccc2[nH]c3ccccc3c2c1 | 7 | 17* | 4 | 20 | 28 | 8 | 2
COC(=O)C1CN(Cc2cn(Cc3ccccc3)nn2)CCS(=O)(=O)N1Cc1ccc(Cl)cc1 (stereo not drawn) | -2 | -1 | . | . | -1 | -2 | .
Cc1ccc2nc(-c3ccncc3)c(Nc3ccccc3)n2c1 | -4 | 8 | -1 | -5 | 3 | -2 | .
Cn1cc(CC(=O)Nc2ccc(Nc3cccnc3)cc2)c2ccccc21 | 4 | 21* | -7 | . | 8 | 2 | 23*
C[C@@H]1ON(C)[C@H]2C[C@H]3c4[nH]c5c(-c6ccccc6F)cccc5c4CCN3C[C@@H]12 | 3 | 6 | . | . | 9 | 1 | .
COc1ccc(-n2c(SCC(=O)Nc3ccc(S(=O)(=O)Nc4cc(C)nc(C)n4)cc3)nnc2-c2ccco2)cc1 | 34 | -1 | . | . | -9 | 1 | .
COC1=C[C@H](C(=O)NCc2ccccc2)[C@H](C)[C@@H](c2ccccc2)CC1=O | 2 | -1 | . | . | 0 | 1 | .
Nc1[nH]c(C(=O)c2ccc(Br)cc2)c(-c2ccc(Br)cc2)c1C(=O)NCCc1c[nH]c2ccccc12 | 11 | 5 | 2 | . | 18 | -3 | .
O=C(N/N=C/c1ccc(N2CCOCC2)o1)c1ccccc1[N+](=O)[O-] | 3 | 8 | 1 | 2 | 7 | 20 | .
NC(=O)c1nsc(C(=O)N(Cc2ccccc2Cl)C(C(=O)NCC2CCCO2)c2ccc(O)cc2)c1N (stereo not drawn) | 0 | 20* | -1 | -1 | 0 | 2 | 0
Cc1c(C(=O)c2ccccc2C(=O)O)sc2ccccc12 | 12 | 4 | -4 | 3 | -3 | -6 | .
O=C(c1ccncc1)N1CCN(S(=O)(=O)c2ccccc2Br)CC1 | 4 | 18* | 0 | 4 | 2 | 3 | 1
CC(=O)CSc1ccc(S(=O)(=O)N2CCN(C)CC2)cn1 | 3 | 23* | -1 | 1 | -1 | 7 | -2
O=C(O)COc1ccc(-c2nc(-c3ccccc3)c(-c3ccccc3)[nH]2)cc1 | 26 | 8 | 0 | -3 | -6 | -2 | .
Cn1nccc1C(=O)Nc1ccc(S(=O)(=O)N2CCCC2)cc1 | -1 | 18* | -2 | 5 | 8 | -1 | 6
COc1ccc(NC(=O)CSc2nnc(Cn3cnc4ccccc43)o2)cc1 | -1 | 18* | -4 | 8 | -2 | -1 | 0
COCc1cc(=O)n2[nH]c(-c3ccco3)cc2n1 | 5 | -7 | -4 | 6 | 7 | 3 | .
Nc1ccn([C@@H]2O[C@H](C(=O)N[C@H](Cc3ccccc3)C(=O)N3CCC(F)(F)CC3)[C@@H](O)[C@H]2O)c(=O)n1 | 1 | 45* | 3 | . | 5 | -2 | 53*
COc1cc(CNc2ncnc3c2ncn3[C@H]2CN(Cc3ccc(Cl)cc3)C[C@@H](CO)O2)cc(OC)c1OC | 6 | 19* | -5 | . | -3 | 2 | -4
COc1ccc(C(CC(=O)O)NC(=O)COc2ccc(C)cc2)cc1OC (stereo not drawn) | 3 | 19* | -7 | 2 | -4 | 3 | -9
CN1/C(=C\C(=O)Nc2ccc(Br)cc2)C(C)(C)c2ccccc21 | 0 | 26* | 5 | -5 | -3 | -2 | 6
SMILES | rCAG binder | SIAE inh | TCR CD3 inh | HTRA1 inhibitor | mABHD4 FP | PRMT1 inh | SIAE confirm
CN1CCN(NC(=O)CN2C(=O)/C(=C/c3ccccc3Cl)SC2=S)CC1 | 10 | -12 | -27 | -18 | -7 | 16 | .
Cc1sc(NC(=S)Nc2ccc(F)cc2)c(C(N)=O)c1C | 7 | 17* | 1 | -4 | 2 | 19 | 5
CCCCCC(=O)Nc1ccc2oc(-c3cncc(Br)c3)nc2c1 | 0 | 36* | 4 | -5 | -2 | 1 | -5
COc1ccc(CNC(=O)OC2CC3CC2[C@H]2CCCCN2C3)cc1 (stereo partly drawn) | 4 | 10 | . | . | 1 | -7 | .
CCOc1ccc(NC(=S)NNc2ccnc3cc(Cl)ccc23)cc1 | 15 | 11 | -5 | 14 | 9 | 9 | .
CN(C)c1ccc(/C=N/N2C(=S)SC(C)(C)C2N(O)C(=O)Nc2ccc([N+](=O)[O-])cc2)cc1 (stereo not drawn) | 8 | 21* | 0 | -12 | 4 | 1 | 14
CCOC(=O)c1cnc(SCC(=O)OCC(=O)NC2CCS(=O)(=O)C2)nc1N (stereo not drawn) | -2 | 18* | -3 | -2 | 6 | -1 | -5
Cc1cccc(NS(=O)(=O)c2cccc3cccnc23)n1 | 2 | -7 | 10 | -3 | 3 | -4 | .
COc1ccc(Cn2ccnc2CO)cc1[N+](=O)[O-] | 2 | 19* | 4 | 0 | -2 | -6 | 3
COc1ccc(Cl)cc1NC(=S)NCCc1ccc(S(N)(=O)=O)cc1 | 5 | 36* | 5 | -6 | -3 | -1 | 2
CC1Cc2nc(SCC(=O)c3ccccc3)n(Cc3ccccc3)c(=O)c2S1 (stereo not drawn) | 6 | 0 | 0 | -35 | -19 | 6 | .
COc1ccccc1-n1c(SCC(=O)NC(C)(C)C)nc(O)cc1=O | 11 | 1 | -3 | 0 | 4 | 5 | .
Fc1ccccc1NC(=S)NC1CCCC1 | -3 | 1 | 3 | 2 | 0 | -3 | .
CN[C@H]1C[C@H]2c3[nH]c4cccc(-c5ccccc5)c4c3CCN2C[C@H]1[C@H](C)O | 11 | -3 | . | . | 6 | 3 | .
Cc1[nH]c(C)c(S(=O)(=O)NCc2ccco2)c1C(=O)N1CCCCC1 | 3 | 19* | 0 | 8 | 2 | 1 | 11
O=[N+]([O-])c1ccccc1C=NNC(=S)NN=Cc1ccccc1[N+](=O)[O-] | 14 | 4 | -6 | 10 | 9 | 8 | .
O=C(OC12CCCN(C1)/C(=C/c1ccc(Cl)cc1)C2)c1ccco1 (stereo not drawn) | 7 | -5 | . | . | -3 | 0 | .
COc1ccccc1CNc1nc(NC(C)C)nc2cc(-c3ccccc3)sc12 | 2 | 22* | 2 | . | 22 | -4 | 28*
O=C(Nc1ccc2c(c1)OCO2)c1ccc(N2CCCC2)c([N+](=O)[O-])c1 | 9 | 22* | 2 | 5 | 7 | 1 | 3
Cn1c(=O)n(Cc2ccccc2)c(=O)c2c1nc1n2CCN1Cc1ccco1 | -8 | 19* | 3 | -1 | -1 | -2 | 4
COc1cc(/C=C/C(=O)O)cc(S(=O)(=O)N2CCc3ccccc32)c1OC | 7 | 19* | -1 | -2 | 4 | -3 | -6
COc1ccc(Br)cc1C(=O)Nc1ccc(N2CCN(S(C)(=O)=O)CC2)cc1 | 6 | 6 | 3 | 1 | 5 | -2 | .
